Here are results for 16 molecules from ChEMBL document CHEMBL2177030.

Assay [1] concerns the target T1, Gastric triacylglycerol lipase (Canis lupus familiaris) (UniProt P80035).
T1 sequence (whole entry): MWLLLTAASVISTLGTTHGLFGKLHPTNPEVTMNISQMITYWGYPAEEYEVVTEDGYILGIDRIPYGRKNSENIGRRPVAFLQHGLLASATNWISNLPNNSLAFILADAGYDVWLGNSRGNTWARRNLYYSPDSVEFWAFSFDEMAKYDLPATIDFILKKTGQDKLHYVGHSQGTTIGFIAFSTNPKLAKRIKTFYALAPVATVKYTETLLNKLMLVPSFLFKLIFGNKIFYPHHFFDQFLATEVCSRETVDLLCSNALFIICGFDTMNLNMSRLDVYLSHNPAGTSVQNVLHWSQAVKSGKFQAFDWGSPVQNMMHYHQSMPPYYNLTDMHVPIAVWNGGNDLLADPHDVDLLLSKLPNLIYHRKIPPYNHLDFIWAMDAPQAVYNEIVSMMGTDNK
Briefly: Inhibition of dog recombinant gastric lipase expressed in transgenic maize at 200 molar excess compound concentration pre-incubated for 2 hrs with enzyme before substrate addition by pH-stat technique. Type of assay: single protein. Conditions: Stomach.

Assay [2] deals with T2, Pancreatic lipase-related protein 2 (Cavia porcellus) (UniProt P81139).
T2 sequence (whole entry): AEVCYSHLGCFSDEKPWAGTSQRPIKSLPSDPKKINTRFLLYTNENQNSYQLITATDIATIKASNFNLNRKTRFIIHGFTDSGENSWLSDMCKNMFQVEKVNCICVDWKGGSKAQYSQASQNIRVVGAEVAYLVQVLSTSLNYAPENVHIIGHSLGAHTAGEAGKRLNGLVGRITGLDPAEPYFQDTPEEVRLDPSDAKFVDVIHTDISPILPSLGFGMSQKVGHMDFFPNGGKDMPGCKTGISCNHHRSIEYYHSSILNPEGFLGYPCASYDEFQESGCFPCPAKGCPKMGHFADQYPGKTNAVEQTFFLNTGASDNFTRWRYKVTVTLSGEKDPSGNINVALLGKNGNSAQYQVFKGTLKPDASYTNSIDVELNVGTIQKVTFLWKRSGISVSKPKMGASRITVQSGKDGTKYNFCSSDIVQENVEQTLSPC
Description: Inhibition of guinea pig recombinant PLRP2 expressed in Aspergillus oryzae at 200 molar excess compound concentration pre-incubated for 2 hrs with enzyme before substrate addition by pH-stat technique.

Assay [3] deals with T3, Pancreatic triacylglycerol lipase (Homo sapiens) (UniProt P16233).
T3 sequence (whole entry): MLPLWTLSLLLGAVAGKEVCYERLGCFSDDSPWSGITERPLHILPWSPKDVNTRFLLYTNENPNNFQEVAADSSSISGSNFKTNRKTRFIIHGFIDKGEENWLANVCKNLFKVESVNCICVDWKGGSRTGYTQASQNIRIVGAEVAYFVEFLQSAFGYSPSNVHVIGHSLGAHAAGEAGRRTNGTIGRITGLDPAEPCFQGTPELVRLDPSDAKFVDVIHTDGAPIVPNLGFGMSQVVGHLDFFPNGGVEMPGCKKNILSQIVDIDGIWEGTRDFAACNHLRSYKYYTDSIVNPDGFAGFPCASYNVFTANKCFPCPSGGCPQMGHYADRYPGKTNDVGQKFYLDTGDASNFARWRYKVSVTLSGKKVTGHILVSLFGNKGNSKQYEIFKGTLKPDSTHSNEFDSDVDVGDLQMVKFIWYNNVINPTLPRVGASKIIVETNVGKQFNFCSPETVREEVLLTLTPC
Description: Inhibition of human recombinant pancreatic lipase expressed in Pichia pastoris at 200 molar excess compound concentration pre-incubated for 2 hrs with enzyme before substrate addition by pH-stat technique.

The subject of assay [4] is Mycobacterium tuberculosis. Briefly: Inhibition of Mycobacterium tuberculosis LipY pre-incubated for 30 mins with enzyme before substrate addition by pH-stat technique. The method, boiled down:
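Without NaTDC, LipY was incubated 30 min at 25 °C with inhibitor at xI 2–100. Residual activity was determined by pH-stat at 37 °C on TC4 in 2.5 mM Tris-HCl pH 7.5, 300 mM NaCl, 3 mM NaTDC. xI50 was taken from activity versus molar excess. Isopropanol-only controls were run. At least duplicate.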

Assay [5] has as its target Monoacylglycerol lipase (Mycobacterium tuberculosis H37Rv) (UniProt O07427). Description: Inhibition of Mycobacterium tuberculosis Rv0183 pre-incubated for 30 mins with enzyme before substrate addition by pH-stat technique. The method, boiled down:
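Rv0183 was preincubated 30 min at 25 °C without NaTDC at inhibitor molar excess 2, 4, 20, 40 or 100. Residual monoglyceride lipase activity was measured by pH-stat at 37 °C with MC18 emulsion, pH 8.0, 3 mM NaTDC. xI50 was read from the residual-activity curve. Solvent controls were run. At least duplicate.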

In assay [6] the target is T4, Cutinase 1 (Fusarium vanettenii) (UniProt P00590).
T4 sequence (whole entry): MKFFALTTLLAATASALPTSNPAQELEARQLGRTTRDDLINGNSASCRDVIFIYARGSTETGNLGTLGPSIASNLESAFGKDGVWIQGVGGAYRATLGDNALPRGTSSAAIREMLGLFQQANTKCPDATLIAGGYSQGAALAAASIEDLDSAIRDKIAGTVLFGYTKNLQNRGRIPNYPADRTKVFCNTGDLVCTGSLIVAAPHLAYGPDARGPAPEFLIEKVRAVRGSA
Briefly: Inhibition of Fusarium solani pisi cutinase pre-incubated for 30 mins with enzyme before substrate addition by pH-stat technique. Put shortly:
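Cutinase was preincubated for 30 min at 25 °C in 2 mM NaTDC, substrate absent, at inhibitor molar excess xI 2, 4, 20, 40 or 100. Residual activity was measured by pH-stat at 37 °C on TC4 emulsion at pH 8.0 with 0.25 mM NaTDC. xI50 is the molar excess giving 50% activity. Isopropanol controls were run. At least duplicate.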

The test system of assay [7] is Mycobacterium tuberculosis. Briefly: Inhibition of Mycobacterium tuberculosis LipY assessed as covalent bond formation with enzyme serine residue by measuring change in molecular weight of enzyme-compound complexes at 40 molar excess compound concentration pre-incubated for 30 mins with enzyme before substrate addition by MALDI-TOF mass spectrometry method. The method, boiled down: (§1)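 Each enzyme was preincubated with the inhibitor for 30 min at 25 °C at xI 40, with the inhibitor taken from a 5 mg/mL isopropanol stock. Intact masses of native and inhibited protein were measured by MALDI-TOF. For tryptic mapping, 5–50 pmol protein was reduced with DTT, alkylated with iodoacetamide and digested overnight at 37 °C.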

For assay [8], the system named is Mycobacterium tuberculosis. Briefly: Inhibition of Mycobacterium tuberculosis LipY assessed as half inactivation time pre-incubated with enzyme before substrate addition by pH-stat technique. Put shortly:
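LipY was incubated with inhibitor at xI 4 at 25 °C without NaTDC for up to 1 h. At time points, residual activity was titrated by pH-stat at 37 °C on TC4 emulsion in 2.5 mM Tris-HCl pH 7.5, 300 mM NaCl, 3 mM NaTDC. Half-inactivation time came from the curve. Runs were done at least in duplicate.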

For assay [9], the system named is Mycobacterium tuberculosis. Description: Inhibition of Mycobacterium tuberculosis LipY at 40 molar excess compound concentration pre-incubated for 30 mins with enzyme before substrate addition by pH-stat technique.
The target in assay [10] is T4, Cutinase 1 (Fusarium vanettenii). Description: Inhibition of Fusarium solani pisi cutinase assessed as covalent bond formation with enzyme serine residue by measuring change in molecular weight of enzyme-compound complexes at 40 molar excess compound concentration pre-incubated for 30 mins with enzyme before substrate addition by MALDI-TOF mass spectrometry method. The method, boiled down: as §1

Calls of active or inactive are those of the source. No cut-off for these calls is given here.

The inhibition is the change of the read-out against control, counted positive when it falls.

Sequence of Monoacylglycerol lipase (Mycobacterium tuberculosis H37Rv) (O07427 whole entry): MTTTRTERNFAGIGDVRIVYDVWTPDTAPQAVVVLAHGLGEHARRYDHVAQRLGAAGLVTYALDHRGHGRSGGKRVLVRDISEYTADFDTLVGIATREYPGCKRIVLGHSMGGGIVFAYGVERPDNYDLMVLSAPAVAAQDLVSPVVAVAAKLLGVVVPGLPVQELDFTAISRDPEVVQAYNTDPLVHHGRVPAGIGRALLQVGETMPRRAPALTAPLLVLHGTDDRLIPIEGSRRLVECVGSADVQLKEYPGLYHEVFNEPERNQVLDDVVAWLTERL

For the molecule `CCCCCCCCCCCCCCCCCCOP1(=O)CCCC(C(=O)OC)=C(C)O1` (configuration not stated), the inhibition result in assay [1], in assay [2] and in assay [3] was “inactive” throughout. In addition, the XI50 in [4] was 0.59 molar excess; in assay [6] it was 0.95 molar excess. In addition, the XI50 result in assay [5] was “inactive”.
`CCCCCCCCCCCCCCCCOP1(=O)CCCC(C(=O)OC)=C(C)O1` (configuration not stated): in assay [7], the Activity was 444 Da. Besides, the inhibition result in assay [1], in assay [2] and in assay [3] was “inactive” each time. Further, the T1/2 in assay [8] turned out to be 9.6 s. Besides, the results for the XI50 in assay [4] and in assay [6] were 0.83 molar excess and 0.56 molar excess, respectively. Besides, in assay [5], the XI50 entry was “inactive”.
`CCCCCC1CCP(=O)(OC)OC(C)=C1C(=O)OC` (racemic) registered an inhibition in assay [9] of 14%.
For the molecule `CCCCCCCCCCCCCCCCCC[C@@H]1CC[P@@](=O)(OC)OC(C)=C1C(=O)OC` (racemic), the inhibition entry in assay [1], in assay [2] and in assay [3] was “inactive” throughout. The XI50 was determined as 0.77 molar excess in [4], 3.15 molar excess in assay [5] and 1.18 molar excess in assay [6].
Turning to `CCCCCCCCCCCCCCCCCC[C@@H]1CC[P@](=O)(OC)OC(C)=C1C(=O)OC` (racemic), the inhibition entry in assay [1], in assay [2] and in [3] was “inactive” throughout. The figures for the XI50 in assay [4], in [5] and in [6] were 7.47 molar excess, above 100 molar excess and 7.26 molar excess, respectively.
As for `CCCCCCCCCCCCCCCC[C@@H]1CC[P@@](=O)(OC)OC(C)=C1C(=O)OC` (racemic), the inhibition result in assay [1], in assay [2] and in assay [3] was “inactive” in each case. Besides, the XI50 is 0.6 molar excess in [4], 1.32 molar excess in assay [5] and 2.54 molar excess in assay [6].
Consider `CCCCCCCCCCCCCCCC[C@@H]1CC[P@](=O)(OC)OC(C)=C1C(=O)OC` (racemic), for which the inhibition result in assay [1], in assay [2] and in [3] was “inactive” throughout. Also, the XI50 in assay [4] is 3.47 molar excess; in assay [5] it was above 100 molar excess; in assay [6] it was 4.43 molar excess.
`CCCCCCCCCCCC[C@@H]1CC[P@@](=O)(OC)OC(C)=C1C(=O)OC` (racemic): the inhibition result in [1], in assay [2] and in [3] was “inactive” in each case. The values for the XI50 in assay [4], in assay [5] and in assay [6] were 3.46 molar excess, 5.23 molar excess and 2 molar excess, respectively.
In the case of `CCCCCCCCCCCC[C@@H]1CC[P@](=O)(OC)OC(C)=C1C(=O)OC` (racemic), the inhibition result in assay [1], in [2] and in assay [3] was “inactive” each time. Also, the XI50 is 6.14 molar excess in [4], 2.44 molar excess in assay [5] and 3.63 molar excess in assay [6].
In the case of `CCCCCCCCCC[C@@H]1CC[P@](=O)(OC)OC(C)=C1C(=O)OC` (racemic), the inhibition result in assay [1], in [2] and in assay [3] was “inactive” each time. Also, the values for the XI50 in assay [4], in assay [5] and in assay [6] were 25.8 molar excess, 3.57 molar excess and 14.6 molar excess, respectively.
For `CCCCC[C@@H]1CC[P@@](=O)(OC)OC(C)=C1C(=O)OC` (racemic), the inhibition entry in assay [1], in [2] and in assay [3] was “inactive” each time. The XI50 in assay [4] was above 100 molar excess; in [5] it was 2.7 molar excess; in assay [6], 1.42 molar excess.
`CCCCC[C@@H]1CC[P@](=O)(OC)OC(C)=C1C(=O)OC` (racemic): the inhibition result in assay [1], in [2] and in assay [3] was “inactive” throughout. Besides, the XI50 in assay [4] was above 100 molar excess; in assay [5] it was 3.79 molar excess; in [6], 26.2 molar excess.
Consider `COC(=O)C1=C(C)OP(=O)(OC)CCC1` (racemic), for which, in [10], the Activity is 233 Da. Further, the inhibition entry in assay [1], in assay [2] and in assay [3] was “inactive” throughout. The same molecule gave an inhibition in assay [9] of 14%. In addition, the values for the XI50 in assay [4], in assay [5] and in assay [6] were above 100 molar excess, 30.5 molar excess and 1.39 molar excess, respectively.
Regarding `COP1(=O)CCCC(CO)=C(C)O1` (racemic), the inhibition result in assay [1], in [2] and in assay [3] was “inactive” throughout. Further, the XI50 entry in assay [4] and in assay [5] was “inactive” in each case. Besides, the XI50 in [6] is above 100 molar excess.
Turning to `CO[P@@]1(=O)CC[C@@H]2COC(=O)C2=C(C)O1` (racemic), the inhibition entry in assay [1], in [2] and in assay [3] was “inactive” in each case. Moreover, the inhibition in [9] was 14%. In addition, the values for the XI50 in assay [4], in assay [5] and in assay [6] were above 100 molar excess, 41.6 molar excess and 4.49 molar excess, respectively.
For `CO[P@]1(=O)CC[C@@H]2COC(=O)C2=C(C)O1` (racemic), the inhibition result in assay [1], in assay [2] and in [3] was “inactive” throughout. This molecule also registered an inhibition in [9] of 14%. The XI50 is above 100 molar excess in [4], 43.2 molar excess in assay [5] and 8.77 molar excess in [6].
